# Screening results: PubChem BioAssay, several laboratories
# This is a sample that favours compounds with a hit; in the whole collection about 2.9% have one here.
# Mot1-301 SUMO = inhibitors of SUMOylation pathway: yeast Mot1-301 growth rescue; S. cerevisiae Mot1-301 growth rescue, ATP luminescence, 38.5C; percent above DMSO median, 100 means doubled; growth rescue, % at 18.8 µM; actives 1% (n = 320,000); AID 2716;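 active = every valid replicate shows activation above 250% relative to neutral control wells; inactive = the rest, any valid replicate at or below 250%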
# NALP1 inh = NALP1 inhibition; inhibition, % at 10 µM; S. cerevisiae NALP1/ASC/caspase-1 growth, X-gal OD620, 72 h; AID 2071; actives 0.61% (n = 280,000); in the data active = inhibition mostly above about 24%, no sharp cut-off; inactive = mostly below about 32%
# PolyA inhibitor = blocks polyadenylation in yeast reporter cells; S. cerevisiae SKY197-pL101 polyadenylation reporter, beta-gal luminescence; efflux-impaired pdr1/pdr3 knockout yeast; score 100 = 6 SD above DMSO; activity score, % at 12 µM; actives 0.02% (n = 300,000); AID 1875;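 active = lowest replicate activity score at least 50, where 100 means six control SD above control mean; inconclusive = lowest score under 50 but half or more replicates reach 50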;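 note: yeast exposed to compound for 9 h at 30 °C; higher score means more reporter readthrough which indicates perturbed polyadenylation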
# NALP3 yeast inh = blocks the NALP3 inflammasome reconstituted in yeast; Yeast reconstituted NLRP3/ASC/caspase-1, beta-gal luminescence, 24 h; inhibition, % at 10 µM; actives 0.39% (n = 330,000);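 active = inhibition of 50% or more; inactive = inhibition below 50%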
# IMP-1 inhibitor = blocks Pseudomonas aeruginosa IMP-1 metallo-beta-lactamase; purified IMP-1, nitrocefin hydrolysis, epi-absorbance fluorescence; inhibition, % at 5.6 µM; actives 0.45% (n = 290,000);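 active = inhibition above the mean plus 3 SD of all compounds in the same screening run, cut at about 4.5% in these data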
#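 System – purified recombinant IMP-1 beta-lactamase · Input – IMP-1 dispensed at 0.2 nM · Timing – 15 min preincubation plus 25 min reaction at 25 °C · Signal – Epi-absorbance fluorescence, 480 nm excitation, 530 nm emission · Measure – percent IMP-1 inhibition derived from blank-referenced optical density · Controls – Enzyme-plus-DMSO low control, enzyme-free DMSO high control · Replication – singlicate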
# VIM-2 inhibitor = blocks Pseudomonas aeruginosa VIM-2 metallo-beta-lactamase; purified VIM-2, nitrocefin hydrolysis, epi-absorbance fluorescence; inhibition, % at 5.6 µM; actives 0.89% (n = 290,000); AID 1527;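 active = inhibition above the mean of all tested compounds plus 3 SD, cutoff set per screening run, cut at about 7.5% in these data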;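 note: red hydrolysis product quenches plate fluorescence so inhibitors raise well fluorescence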
# Yeast Mot1 SUMO = inhibits SUMO pathway, affecting Mot1-301 yeast growth | growth activity, percent, % at 42 µM | S. cerevisiae Mot1-301 galactose growth, ATP luminescence, 24 h; -100 = growth of slx-deleted rescue strain | 2,300 tested, under 10 active | shares compounds with Mot1-301 SUMO | AID 493004;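 active = Signal drops as the depositor expects, and the fitted half-maximal dose is no more than ten times the top valid tested dose; inconclusive = Poor fit, or a flat curve whose signal drops by 30% to 70%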;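 note: more negative values mean stronger growth rescue toward the control strain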
# A number is an active result; i = inactive; ? = inconclusive; nt = not tested or not shown; + = active, no number.
SMILES,Mot1-301 SUMO,NALP1 inh,PolyA inhibitor,NALP3 yeast inh,IMP-1 inhibitor,VIM-2 inhibitor,Yeast Mot1 SUMO
Oc1c(Br)cc(/C=N/n2c(-c3ccccc3)n[nH]c2=S)c(Br)c1O,i,i,i,nt,i,i,nt
COC(=O)C1(Cc2ccc(O)cc2)OC(=O)C(O)=C1c1ccc(O)cc1 (stereo unspecified),381,i,i,i,nt,nt,i
CC(=O)/C(=C/N(C)C)C(=O)Nc1ccc(Cl)cc1Cl,i,i,i,i,i,i,nt
CCC1Oc2ccc(C)cc2N(CC(=O)N2CCCC2)C1=O (stereo unspecified),i,i,i,i,i,i,nt
COc1ccc(S(=O)(=O)NC(C)C(=O)NCc2ccccn2)cc1OC (stereo unspecified),i,i,i,i,i,i,nt
CCN(CC)S(=O)(=O)c1ccc(C(=O)NCCc2cc3c(OC)ccc(OC)c3[nH]c2=O)cc1,437.6,i,i,i,i,i,i
Cc1cc(C(F)(F)F)nc(SCC(=O)Nc2cc(C)on2)n1,+,i,i,i,i,i,i
CC(=O)N(C(C)=O)c1c(C#N)c(C)n(-c2ccccc2)c1C(=O)c1ccccc1,+,i,i,i,i,i,i
CCSc1nc2sc3c(c2c(=O)[nH]1)CC(C)(CC)OC3 (stereo unspecified),i,i,i,i,i,i,nt
CSc1cccc(CNC(=O)C2CCC(=O)N(CCCN3CCCC3=O)C2)c1 (stereo unspecified),i,i,i,i,i,i,nt
CN1C(=O)C2(NCCc3c2[nH]c2ccccc32)c2ccccc21 (stereo unspecified),i,i,i,i,i,i,nt
Cc1nc2c(c(=O)c3ccccc3n2C)c(=O)n1C1CCCCCC1,i,nt,i,i,i,i,nt
CC(C)(C)n1nnnc1C(c1ccc(Cl)cc1)N(Cc1cccnc1)Cc1ccco1 (stereo unspecified),437,i,i,i,i,i,i
Cc1cc(O)c(/C=N/Nc2cccc(Cl)c2)c(=O)o1,416,i,i,i,i,i,i
O=C(Nc1ccc(Cl)cc1)c1ccc2c(c1)OCO2,i,i,i,i,i,i,nt
Cn1c(SCc2ccccn2)nc2c1c(=O)[nH]c(=O)n2C,i,i,i,i,i,i,nt
Cc1ccccc1-c1cc(C(=O)NCc2ccc3c(c2)OCO3)n(CC2CC(c3cccnc3)=NO2)n1 (stereo unspecified),i,nt,nt,i,nt,nt,nt
NC(=O)CC(NC(=O)Cc1cccc2ccccc12)c1ccc(NCCCN2CCCC2=O)c([N+](=O)[O-])c1 (stereo unspecified),+,i,i,i,i,i,i
Cc1ccccc1Cn1cc(NC(=O)c2cc3nc(-c4ccco4)cc(C(F)(F)F)n3n2)cn1,360.0,i,i,i,i,i,i
S=c1[nH]nc(-c2ccccn2)n1/N=C/c1ccccc1,369,i,i,i,i,i,i
O=C(CSc1ccccc1F)NCC1(N2CCCCC2)CCCCC1,i,nt,nt,i,nt,nt,nt
O=C(Nc1ccccc1)N1CCN(CCc2ccccc2)CC1,391.6,i,i,i,i,i,i
Cc1ccc(S(=O)(=O)N2CCCCC2)cc1C(=O)N1C(C)CCCC1C (stereo unspecified),i,nt,nt,i,nt,nt,nt
C=CCSC1=C(C#N)C(c2ccc(C(C)C)cc2)CC(=O)N1 (stereo unspecified),405,i,i,i,i,i,i
CCC(=O)Nc1nc2ccc(S(C)(=O)=O)cc2s1,i,i,i,i,i,i,nt
SMILES,Mot1-301 SUMO,NALP1 inh,PolyA inhibitor,NALP3 yeast inh,IMP-1 inhibitor,VIM-2 inhibitor,Yeast Mot1 SUMO
CC(C)(C)NC(=O)C1Cc2ccccc2CN1S(=O)(=O)c1ccc(F)cc1 (stereo unspecified),584,i,i,i,i,i,i
O=C(/C=C/c1cccs1)Nc1ccncc1,i,i,i,i,i,i,nt
COc1ccc(OC)c(NC(=O)CN(C)S(=O)(=O)c2ccc(Cl)cc2)c1,414.6,i,i,i,i,i,i
COc1ccc(C2c3c(ncn(Cc4ccco4)c3=N)Oc3ccc4ccccc4c32)cc1 (stereo unspecified),i,i,i,i,i,i,nt
CCc1ccc(NC(=O)N2CCC(c3ccccc3)C2)cc1 (stereo unspecified),929.3,i,i,i,i,i,i
O=C(CSc1nc(=O)n(Cc2ccccn2)c2c1CCC2)Nc1ccc(F)cc1F,i,nt,i,i,nt,nt,nt
Cc1onc(-c2ccccc2)c1C(=O)N/N=C/C=C/c1ccccc1,382,i,i,i,i,i,i
COc1ccc(S(=O)(=O)Nc2ccc(NC(C)=O)cc2)cc1OC,+,i,i,i,i,i,i
Nc1ccc(C2(c3ccc(N)cc3)OC(=O)c3ccccc32)cc1,497,i,i,i,i,i,i
COc1ccc(S(=O)(=O)n2nc(-c3ccc(Cl)cc3)cc2N)cc1OC,388,i,i,i,i,i,i
N#Cc1ccc(C(=O)N2CCN(C(=O)C3CCCO3)CC2)cc1 (stereo unspecified),nt,nt,nt,i,nt,nt,nt
NS(=O)(=O)c1ccc(CCNC(=O)c2ccc([N+](=O)[O-])s2)cc1,389,i,i,i,i,i,i
CCOC(=O)c1cnc2c(OC)cccc2c1N1CCN(c2ccccc2OC)CC1,+,i,i,i,i,i,i
COc1cc(C(=O)Oc2cccnc2)cc(OC)c1OC,481,nt,i,i,i,i,i
CCCN(CC(=O)Nc1ccccc1C)C(=O)COc1ccc2c(c1)CCC2,i,i,i,i,i,i,nt
Cc1cccn2cc(CCNC(=O)c3cccs3)nc12,i,nt,i,i,i,i,nt
COC(=O)c1ccccc1NC(=O)CSc1nnnn1CC(=O)O,616,i,i,i,i,i,i
COCC(=O)n1nc(-c2ccc(Cl)cc2)nc1NCc1ccc(F)cc1,539,i,i,i,i,i,i
O=C(Nc1ccnn1C1CCN(Cc2cccc(OCCO)c2)CC1)C1CCOC1 (stereo unspecified),i,i,i,i,i,i,nt
Cc1ccccc1CNS(=O)(=O)c1csc(C(N)=O)c1,i,i,i,i,i,i,nt
Cc1ccc(NC(=O)CC(C)CC(=O)NCc2ccccc2)cc1Cl (stereo unspecified),i,i,i,i,i,i,nt
N#Cc1cc2c(nc1SCc1cccnc1)CCC2,+,i,i,i,i,i,i
CC1CCCCC1NC(=O)CSc1nnnn1C (stereo unspecified),nt,nt,nt,i,nt,nt,nt
O=C(Cc1nc2ccccc2[nH]1)c1ccc(Cl)cc1,i,i,i,i,i,i,nt
CC(Oc1ccccc1)C(=O)Nc1ccccc1O (stereo unspecified),568,i,i,i,i,i,i
CCOc1ccc(S(=O)(=O)Nc2ccccc2C(=O)N(C)C2CCN(C)CC2)cc1,i,nt,nt,i,nt,nt,nt
CC(C)CCCN1CCN=C1Nc1ccccc1,596,i,i,i,i,i,i
